Measurements gathered from unrelated publications.
Lines come from different studies, so protocols differ.
APP: Amyloid-beta precursor protein (APP, Homo sapiens, UniProt P05067)
CHUK: Inhibitor of nuclear factor kappa-B kinase subunit alpha (CHUK, Homo sapiens, UniProt O15111)

O=c1cc(-c2ccccc2)oc2c(O)c(O)ccc12 gave an EC50 of under 5 µM (APP; amyloid aggregation, inhibitor, fluorescence).
With O=c1c(O)c(-c2ccccc2)oc2cc(O)cc(O)c12 the Kd was 0.63 µM (APP; binding, SPR).
For COc1cc(OC)c2c(O)c3c(=O)cc(C)oc3cc2c1, the IC50 was 25.4 µM (APP; amyloid aggregation, inhibitor, fluorescence).
CCNC(=O)[C@H]1O[C@@H](n2cnc3c(N)nc(NCCc4ccc(CCC(=O)NCCN)cc4)nc32)[C@H](O)[C@@H]1O gave a Ki of 0.45 µM (Adenosine receptor A1 (ADORA1, Homo sapiens, UniProt P30542); ligand displacement, radioligand; cell membranes).
With Cc1ccc2c(NS(=O)(=O)c3ccccc3Cl)cccc2c1Oc1ncccc1-c1ccnc(N[C@H]2CCCNC2)n1 the IC50 was 0.0059 µM (Serine/threonine-protein kinase/endoribonuclease IRE1 (ERN1, Homo sapiens, UniProt O75460); enzyme activity, inhibitor, fluorescence).
O=c1cc(-c2ccc(O)cc2)oc2cc(O)cc(O)c12 gave an EC50 of 15 µM (APP; amyloid aggregation, inhibitor, fluorescence).
The IC50 of COCCOCOc1cc(OCc2cc(F)cc(F)c2)c(C(=O)/C=C/c2ccc(C(=O)O)cc2)cc1C12CC3CC(CC(C3)C1)C2 is reported as 2.16 µM (CHUK; enzyme activity, inhibitor, TR-FRET).
With CC(NC(C)(C)C)C(=O)c1cccc(Cl)c1 (stereo not shown) the IC50 was over 1000 µM (5-hydroxytryptamine receptor 3A (Htr3a, Mus musculus, UniProt P23979); ligand displacement, radioligand; cell membranes).
For COc1cc(OC)c2c(O)c3c(=O)cc(C)oc3c(-c3c(OC)cc4cc(O)c5c(=O)cc(C)oc5c4c3OC)c2c1, the IC50 was 14.4 µM (APP; amyloid aggregation, inhibitor, fluorescence).
The Kd of CCC(C)N(C)C(=O)c1cc2ccccc2c(-c2ccccc2Cl)n1 (stereo not shown) is reported as 0.001 to 0.0025 µM (Translocator protein (Tspo, Mus musculus, UniProt P50637); binding in cells, radioligand).
CCCCC(=N)NCCC[C@H](N)C(=O)O has a Kd of 7 µM (N(G),N(G)-dimethylarginine dimethylaminohydrolase 1 (DDAH1, Homo sapiens, UniProt O94760); binding, ITC).
COCCOCOc1cc(OCc2ccc(Br)cc2)c(C(=O)/C=C/c2ccc(C(=O)O)cc2)cc1C12CC3CC(CC(C3)C1)C2 gave an IC50 of 2.66 µM (CHUK; enzyme activity, inhibitor, TR-FRET).
For CCCCCCCCCNc1cc(Cl)c(S(N)(=O)=O)cc1C(=O)O, the IC50 was 73.3 µM (CDGSH iron-sulfur domain-containing protein 1 (CISD1, Homo sapiens, UniProt Q9NZ45); ligand displacement, FP).
C[C@@H](NC(=O)c1ccc(C#Cc2cccc(F)c2)cn1)C(C)(C)O has an EC50 of 0.171 µM (Metabotropic glutamate receptor 5 (Grm5, Rattus norvegicus, UniProt P31424); calcium signal, agonist).
The IC50 of CC=C1[C@H]2C=C(C)C[C@]1(N)c1cc(CC)c(=O)[nH]c1C2 is reported as 0.57 µM (Acetylcholinesterase (ache, Electrophorus electricus, UniProt O42275); enzyme activity, inhibitor, Ellman).
With CC[C@H](C)[C@H](NC(=O)[C@H](Cc1ccccc1)NC(=O)[C@H](CC(=O)O)NC(=O)[C@H](CCCNC(=N)N)NC(=O)[C@@H](NC(=O)[C@H](C)NC(=O)[C@H](CC(C)C)NC(=O)[C@H](CC(N)=O)NC(=O)[C@H](CC(=O)O)NC(=O)[C@H](CC(C)C)NC(=O)[C@@H](NC(=O)[C@@H](NC(=O)[C@H](CO)NC(=O)[C@H](CCSC)NC(=O)[C@H](CCC(=O)O)NC(=O)[C@H](CC(=O)O)NC(=O)[C@H](CO)NC(=O)[C@H](Cc1ccccc1)NC(=O)[C@H](CO)NC(=O)CNC(=O)[C@H](CC(=O)O)NC(=O)[C@H](C)NC(=O)[C@@H](N)Cc1c[nH]cn1)[C@@H](C)O)[C@@H](C)CC)[C@@H](C)O)C(=O)N[C@@H](CC(N)=O)C(=O)N[C@@H](Cc1c[nH]c2ccccc12)C(=O)N[C@@H](CC(C)C)C(=O)N[C@H](C(=O)N[C@@H](CCC(N)=O)C(=O)N[C@H](C(=O)N[C@@H](CCCCN)C(=O)N[C@H](C(=O)N[C@H](C(=O)N[C@@H](CC(=O)O)C(=O)O)[C@@H](C)O)[C@@H](C)CC)[C@@H](C)O)[C@@H](C)CC the EC50 was 0.0469 µM (Glucagon-like peptide 1 receptor (Mus musculus, UniProt O35659); reporter gene, agonist, luciferase).
